Assay results: ChEMBL document CHEMBL4477237, “Structure-Based Design of β5c Selective Inhibitors of Human Constitutive Proteasomes” (J Med Chem, 2016)

How the values were obtained:
[1] = biological target: T1, Proteasome Macropain subunit MB1 (Homo sapiens, UniProt P28074); test: (§1) Inhibition of catalytic activity of constitutive proteasome 20s subunit beta5 in human Raji cells incubated for 1 hr by BODIPY(TMR)-NC-005-VS probe based competitive activity based protein profiling assay; format: cell-based
T1 sequence (P28074 whole entry): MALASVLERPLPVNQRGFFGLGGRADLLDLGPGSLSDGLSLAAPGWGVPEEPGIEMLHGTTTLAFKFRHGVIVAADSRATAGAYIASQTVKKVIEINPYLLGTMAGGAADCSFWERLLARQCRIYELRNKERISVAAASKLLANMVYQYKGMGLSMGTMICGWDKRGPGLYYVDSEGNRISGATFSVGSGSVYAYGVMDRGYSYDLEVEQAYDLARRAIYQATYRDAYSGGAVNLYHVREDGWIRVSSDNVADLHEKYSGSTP

[2] = species: Homo sapiens; test: Selectivity ratio of IC50 for immunoproteasome 20s subunit beta5 in human Raji cells to IC50 for constitutive proteasome 20s subunit beta5 in human Raji cells; format: cell-based
Outline: (§2)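 Initial screen in Raji cell extracts. Inhibitor at 0.01, 0.1, 1.0 and 10.0 µM final for 1 h at 37 °C, then ABP cocktail 1 h. In-gel fluorescence of β5c/β5i bands normalized to mock-treated extract, giving residual activity. Run once. IC50s from this screen feed the β5i/β5c ratio.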

[3] = biological target: T2, Proteasome Macropain subunit MB1 (Homo sapiens) (UniProt P28074); test: Inhibition of catalytic activity of constitutive proteasome 20s subunit beta5 in human Raji cells assessed as residual activity at 0.01 uM incubated for 1 hr by BODIPY(TMR)-NC-005-VS probe based activity based protein profiling assay relative to control; format: cell-based; outline: as §2
T2 sequence (whole entry): T1 sequence (P28074 whole entry)

[4] = biological target: Proteasome subunit beta type-8 (β5i, LMP7) (Homo sapiens) (UniProt P28062); test: Inhibition of catalytic activity of immunoproteasome 20s subunit beta5 in human Raji cells assessed as residual activity at 0.01 uM incubated for 1 hr by BODIPY(TMR)-NC-005-VS probe based competitive activity based protein profiling assay relative to control
[5] = biological target: T3, Proteasome component C5 (Homo sapiens) (UniProt P20618); test: Inhibition of catalytic activity of constitutive proteasome 20s subunit beta1 in human Raji cells incubated for 1 hr by Cy5-NC-001 probe based competitive activity based protein profiling assay; format: cell-based
T3 sequence (whole entry): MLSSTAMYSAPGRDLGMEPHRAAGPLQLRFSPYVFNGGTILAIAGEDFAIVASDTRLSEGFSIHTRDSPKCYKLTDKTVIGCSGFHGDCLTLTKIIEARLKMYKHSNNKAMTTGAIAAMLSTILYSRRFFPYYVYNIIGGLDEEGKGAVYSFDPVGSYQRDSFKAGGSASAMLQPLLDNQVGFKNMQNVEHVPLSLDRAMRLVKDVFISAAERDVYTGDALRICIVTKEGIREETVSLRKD

[6] = biological target: T2, Proteasome Macropain subunit MB1 (Homo sapiens); test: as §1; format: cell-based
[7] = biological target: Proteasome subunit beta type-9 (β1i, LMP2) (Homo sapiens) (UniProt P28065); test: Inhibition of catalytic activity of immunoproteasome 20s subunit beta1 in human Raji cells incubated for 1 hr by Cy5-NC-001 probe based competitive activity based protein profiling assay
[8] = biological target: Proteasome subunit beta type-8 (β5i, LMP7) (Homo sapiens) (UniProt P28062); test: Inhibition of catalytic activity of immunoproteasome 20s subunit beta5 in human Raji cells incubated for 1 hr by BODIPY(TMR)-NC-005-VS probe based competitive activity based protein profiling assay
[9] = biological target: Proteasome Macropain subunit (Homo sapiens) (UniProt P49721); test: Inhibition of catalytic activity of constitutive proteasome 20s subunit beta2 in human Raji cells incubated for 1 hr by BODIPY(FL)-LU-112 probe based competitive activity based protein profiling assay; format: cell-based

Row | Compound | IC50 [1] [nM] | Activity [3] [%] | Ratio IC50 [2] | further results
1 | C[C@H](NC(=O)[C@H](Cc1ccccc1)NC(=O)[C@H](C[C@H]1CC[C@@H](c2ccccc2)CC1)NC(=O)[C@H](Cc1ccccc1)N=[N+]=[N-])C(=O)[C@@]1(C)CO1 | 71 | – | 165 | –
2 | C[C@H](NC(=O)[C@H](Cc1ccccc1)NC(=O)[C@H](CC1CCC(C2CCCCC2)CC1)NC(=O)CN1CCOCC1)C(=O)[C@@]1(C)CO1 (some centres undefined) | 1230 | – | > 8 | –
3 | C[C@H](NC(=O)[C@H](Cc1ccccc1)NC(=O)[C@H](CC1CCC(C2CCCCC2)CC1)NC(=O)[C@H](Cc1ccccc1)N=[N+]=[N-])C(=O)[C@@]1(C)CO1 (some centres undefined) | 20 to 74.7 | – | – | pIC50(app) [5]: < 4; pIC50(app) [6]: 7.13; pIC50(app) [7]: < 4; pIC50(app) [8]: 4.78
4 | Cc1ccc(C[C@H](NC(=O)[C@H](Cc2ccccc2)N=[N+]=[N-])C(=O)N[C@@H](Cc2ccccc2)C(=O)N[C@@H](CC(C)C)C(=O)[C@@]2(C)CO2)cc1 | < 10 | 6 | – | Activity [4]: 15%
5 | CC(C)C[C@H](NC(=O)[C@H](Cc1ccccc1)NC(=O)[C@H](CC(C)(C)C)NC(=O)[C@H](Cc1ccccc1)N=[N+]=[N-])C(=O)[C@@]1(C)CO1 | 18 | – | 4 | –
6 | C[C@H](NC(=O)[C@H](Cc1ccccc1)NC(=O)[C@H](CC1CCCCC1)NC(=O)[C@H](Cc1ccccc1)N=[N+]=[N-])C(=O)[C@@]1(C)CO1 | 57 | – | > 175 | –
7 | COC1CCC(C[C@H](NC(=O)[C@H](Cc2ccccc2)N=[N+]=[N-])C(=O)N[C@@H](Cc2ccccc2)C(=O)N[C@@H](CC(C)C)C(=O)[C@@]2(C)CO2)CC1 (some centres undefined) | 2.1 | – | – | pIC50(app) [9]: 7.18; pIC50(app) [5]: < 4; pIC50(app) [6]: 8.68; pIC50(app) [7]: 6.05; pIC50(app) [8]: 7.67
8 | CC(C)C[C@H](NC(=O)[C@H](Cc1ccccc1)NC(=O)[C@H](CC1CC2CCC1C2)NC(=O)[C@H](Cc1ccccc1)N=[N+]=[N-])C(=O)[C@@]1(C)CO1 (some centres undefined) | < 10 | 24 | > 3 | –
9 | COc1ccc(C[C@H](NC(=O)[C@H](Cc2cccc3ccccc23)NC(=O)CN2CCOCC2)C(=O)N[C@@H](CC(C)C)C(=O)[C@@]2(C)CO2)cc1 | < 10 | 30 | – | Activity [4]: 36%
10 | COc1ccc(C[C@H](NC(=O)[C@H](Cc2ccc(-c3ccccc3)cc2)NC(=O)CN2CCOCC2)C(=O)N[C@@H](CC(C)C)C(=O)[C@@]2(C)CO2)cc1 | < 10 | 23 | – | Activity [4]: 44%
11 | CC(C)C[C@H](NC(=O)[C@H](Cc1ccccc1)NC(=O)[C@H](CC1CCCC2CCCCC21)NC(=O)[C@H](Cc1ccccc1)N=[N+]=[N-])C(=O)[C@@]1(C)CO1 (some centres undefined) | < 10 | 40 | > 1.5 | –
12 | CC(C)C[C@H](NC(=O)[C@H](Cc1ccccc1)NC(=O)[C@H](CCc1ccccc1)NC(=O)[C@H](Cc1ccccc1)N=[N+]=[N-])C(=O)[C@@]1(C)CO1 | 3 | – | – | pIC50(app) [9]: 7.22; pIC50(app) [5]: < 4; pIC50(app) [6]: 8.53; pIC50(app) [7]: 6.79; pIC50(app) [8]: 8.29
13 | CC(C)C[C@H](NC(=O)[C@H](Cc1ccccc1)NC(=O)[C@@H](NC(=O)[C@H](Cc1ccccc1)N=[N+]=[N-])C1CCCCC1)C(=O)[C@@]1(C)CO1 | 33 | – | 2 | –
14 | CC(C)C[C@H](NC(=O)[C@H](Cc1ccccc1)NC(=O)[C@H](CCC1CCCCC1)NC(=O)[C@H](Cc1ccccc1)N=[N+]=[N-])C(=O)[C@@]1(C)CO1 | 36 | – | 1 | –
15 | CC(C)C[C@H](NC(=O)[C@H](Cc1ccccc1)NC(=O)[C@H](Cc1ccccc1)NC(=O)[C@H](Cc1ccccc1)N=[N+]=[N-])C(=O)[C@@]1(C)CO1 | – | – | – | pIC50(app) [9]: 7.18; pIC50(app) [5]: < 4; pIC50(app) [7]: 6.91
16 | CC(C)C[C@H](NC(=O)[C@H](Cc1ccccc1)NC(=O)[C@H](Cc1cccc2ccccc12)NC(=O)[C@H](Cc1ccccc1)N=[N+]=[N-])C(=O)[C@@]1(C)CO1 | < 10 | 12 | – | Activity [4]: 28%
17 | C[C@H](NC(=O)[C@H](Cc1ccccc1)NC(=O)[C@H](C[C@H]1CC[C@@H](C2CCCCC2)CC1)NC(=O)[C@H](Cc1ccccc1)N=[N+]=[N-])C(=O)[C@@]1(C)CO1 | 710 | – | – | –
18 | COc1ccc(C[C@H](NC(=O)[C@H](CC23CC4CC(CC(C4)C2)C3)NC(=O)CN2CCOCC2)C(=O)N[C@@H](C)C(=O)[C@@]2(C)CO2)cc1 | 853 | – | > 12 | –

The next lines start with results.

Row | IC50 [1] [nM] | Activity [3] [%] | Compound | Ratio IC50 [2] | further results
19 | > 10000 | – | C[C@H](NC(=O)[C@H](Cc1ccccc1)NC(=O)[C@@H](NC(=O)[C@H](Cc1ccccc1)N=[N+]=[N-])[C@H](C)OC(C)(C)C)C(=O)[C@@]1(C)CO1 | – | –
20 | < 10 | 9 | CC(C)C[C@H](NC(=O)[C@H](Cc1ccccc1)NC(=O)[C@H](Cc1ccc(-c2ccccc2)cc1)NC(=O)[C@H](Cc1ccccc1)N=[N+]=[N-])C(=O)[C@@]1(C)CO1 | – | Activity [4]: 28%
21 | < 10 | 9 | COc1ccc(C[C@H](NC(=O)[C@H](Cc2ccc3ccccc3c2)NC(=O)CN2CCOCC2)C(=O)N[C@@H](CC(C)C)C(=O)[C@@]2(C)CO2)cc1 | – | Activity [4]: 23%
22 | < 10 | 36 | CC(C)C[C@H](NC(=O)[C@H](Cc1ccccc1)NC(=O)[C@H](CC1CCC2CCCCC2C1)NC(=O)[C@H](Cc1ccccc1)N=[N+]=[N-])C(=O)[C@@]1(C)CO1 (some centres undefined) | > 2.5 | –
23 | < 10 | 16 | CC(C)C[C@H](NC(=O)[C@H](Cc1ccccc1)NC(=O)[C@H](Cc1c[nH]c2ccccc12)NC(=O)[C@H](Cc1ccccc1)N=[N+]=[N-])C(=O)[C@@]1(C)CO1 | – | Activity [4]: 49%
24 | 119 | – | COc1ccc(C[C@H](NC(=O)[C@H](CC2CCCCC2)NC(=O)CN2CCOCC2)C(=O)N[C@@H](CC(C)C)C(=O)[C@@]2(C)CO2)cc1 | 2 | –
25 | 2 | – | CC(C)C[C@H](NC(=O)[C@H](Cc1ccccc1)NC(=O)[C@H](CC1CCC(C)CC1)NC(=O)[C@H](Cc1ccccc1)N=[N+]=[N-])C(=O)[C@@]1(C)CO1 (some centres undefined) | – | pIC50(app) [9]: 7.34; pIC50(app) [5]: < 4; pIC50(app) [6]: 8.7; pIC50(app) [7]: < 4; pIC50(app) [8]: 7.96
26 | < 10 | – | CC(C)C[C@H](NC(=O)[C@H](Cc1ccccc1)NC(=O)[C@H](CC1CCCCC1)NC(=O)[C@H](Cc1ccccc1)N=[N+]=[N-])C(=O)[C@@]1(C)CO1 | > 5 | –
27 | 17 to 19 | – | CC(C)C[C@H](NC(=O)[C@H](Cc1ccccc1)NC(=O)[C@H](CC1CCC(C2CCCCC2)CC1)NC(=O)[C@H](Cc1ccccc1)N=[N+]=[N-])C(=O)[C@@]1(C)CO1 (some centres undefined) | – | pIC50(app) [5]: < 4; pIC50(app) [6]: 7.77; pIC50(app) [7]: < 4; pIC50(app) [8]: 6.36
28 | > 1000 | – | CC1=C(C(=O)N[C@H](C)C(=O)N[C@@H](Cc2c[nH]c3ccccc23)C(=O)N[C@@H](CC2CCCCC2)C(=O)[C@@]2(C)CO2)Cc2ccccc21 | – | –
29 | < 10 | – | C[C@H](NC(=O)[C@H](Cc1ccccc1)NC(=O)[C@H](Cc1ccc(-c2ccccc2)cc1)NC(=O)[C@H](Cc1ccccc1)N=[N+]=[N-])C(=O)[C@@]1(C)CO1 | > 13 | –
30 | 3.8 | – | C[C@H](NC(=O)[C@H](Cc1ccccc1)NC(=O)[C@H](C[C@H]1CC[C@H](c2ccccc2)CC1)NC(=O)[C@H](Cc1ccccc1)N=[N+]=[N-])C(=O)[C@@]1(C)CO1 | 2250 | –
31 | 853 | – | COc1ccc(C[C@H](NC(=O)[C@H](CC23CC4CC(CC(C4)C2)C3)NC(=O)CN2CCOCC2)C(=O)N[C@@H](CC(C)C)C(=O)[C@@]2(C)CO2)cc1 | 1 | –
32 | < 10 | 14 | CC(C)C[C@H](NC(=O)[C@H](Cc1ccccc1)NC(=O)[C@H](Cc1ccc2ccccc2c1)NC(=O)[C@H](Cc1ccccc1)N=[N+]=[N-])C(=O)[C@@]1(C)CO1 | – | Activity [4]: 49%
33 | < 10 | 44 | CC(C)C[C@H](NC(=O)[C@H](Cc1ccccc1)NC(=O)[C@@H](NC(=O)[C@H](Cc1ccccc1)N=[N+]=[N-])c1ccccc1)C(=O)[C@@]1(C)CO1 | – | Activity [4]: 56%
